In ChEMBL document CHEMBL5303300, “EUbOPEN Chemogenomics Library - Multiplex” (2023):
Several values for one entry are separate records, joined by “and”; a condition that tells them apart may be missing. Identical values can stand only once.

Tested on: Fibroblast
Test: Multiplex assay against human fibroblast
Type: toxicity, cell-based
Details: number of replicates 2
Method in brief: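 With compound added, live cells were imaged on a CQ1 microscope at 37°C and 5% CO2; staining with Hoechst33342, BioTracker Green Microtubule Cytoskeleton Dye, MitoTracker Red and Annexin V Alexa Fluor 680 had been done at seeding. The CellPathfinder machine-learning gating scheme split cells into Hoechst high-intensity objects or normal cells, normal cells into healthy, pyknosed or fragmented nuclei, and pyknosed cells into mitotic or apoptotic. The tubulin, mitochondrial-mass and membrane-permeability phenotypes are per cents of healthy-nucleus cells.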

[1] = 12 h, 10 µM, compound concentration 10 uM
[2] = 24 h, 10 µM, compound concentration 10 uM
[3] = 48 h, 10 µM, compound concentration 10 uM
[4] = 12 h, 1 µM, compound concentration 1 uM
[5] = 24 h, 1 µM, compound concentration 1 uM
[6] = 48 h, 1 µM, compound concentration 1 uM

CN[C@@H]1C[C@H]2O[C@@](C)([C@@H]1OC)n1c3ccccc3c3c4c(c5c6ccccc6n2c5c31)C(=O)NC4 [STAUROSPORINE]
Population Apoptotic (%) [1]: 76% and 73% and 72% and 71% | Population Fragmented Nuclei (%) [1]: 16% and 10% and 13% | Population Healthy Nuclei (%) [1]: 10% and 6% and 14% and 9% | Population Hoechst High Intensity Objects (%) [1]: 0% and 1% | Population Membrane Permeable-Phenotype (%) [1]: 20% and 15% and 7% | Population Mitochondria Different-Phenotype (%) [1]: 0% and 2% | Population Mitotic Cells (%) [1]: 23% and 26% and 27% and 28% | Population Normal (%) [1]: 99% and 100% and 98% | Population Pyknosed Nuclei (%) [1]: 72% and 82% and 74% | Population Tubulin-Different-Phenotype (%) [1]: 14% and 10% and 4% | Population Apoptotic (%) [2]: 95% and 88% and 87% | Population Fragmented Nuclei (%) [2]: 15% and 21% and 13% | Population Healthy Nuclei (%) [2]: 5% and 3% and 4% and 2% | Population Hoechst High Intensity Objects (%) [2]: 0% and 1% | Population Membrane Permeable-Phenotype (%) [2]: 50% [middle of 4 runs] | Population Mitochondria Different-Phenotype (%) [2]: 0% | Population Mitotic Cells (%) [2]: 4% and 11% and 12% | Population Normal (%) [2]: 100% and 99% and 98% | Population Pyknosed Nuclei (%) [2]: 78% and 74% and 82% and 84% | Population Tubulin-Different-Phenotype (%) [2]: 50% [middle of 4 runs] | Population Apoptotic (%) [3]: 99% and 93% and 92% and 91% | Population Fragmented Nuclei (%) [3]: 27% and 28% and 20% and 22% | Population Healthy Nuclei (%) [3]: 3% and 4% and 7% and 6% | Population Hoechst High Intensity Objects (%) [3]: 0% | Population Membrane Permeable-Phenotype (%) [3]: 66% [middle of 4 runs] | Population Mitochondria Different-Phenotype (%) [3]: 0% and 20% | Population Mitotic Cells (%) [3]: 0% and 6% and 7% and 8% | Population Normal (%) [3]: 100% and 99% | Population Pyknosed Nuclei (%) [3]: 69% and 66% and 72% and 71% | Population Tubulin-Different-Phenotype (%) [3]: 50% and 55% and 45% and 60%

CN(C)CC#Cc1ccc2[nH]c3c(c2c1)-c1nc(N)ncc1CCC3
Population Apoptotic (%) [4]: 30% and 35% | Population Fragmented Nuclei (%) [4]: 32% and 18% | Population Healthy Nuclei (%) [4]: 49% and 55% | Population Hoechst High Intensity Objects (%) [4]: 0% | Population Membrane Permeable-Phenotype (%) [4]: 4% and 6% | Population Mitochondria Different-Phenotype (%) [4]: 2% and 0% | Population Mitotic Cells (%) [4]: 69% and 64% | Population Normal (%) [4]: 100% | Population Pyknosed Nuclei (%) [4]: 17% and 25% | Population Tubulin-Different-Phenotype (%) [4]: 23% and 28% | Total Cell Count [4]: 293 and 186 | Population Fragmented Nuclei (%) [1]: 25% and 22% | Population Healthy Nuclei (%) [1]: 49% and 62% | Population Hoechst High Intensity Objects (%) [1]: 0% | Population Membrane Permeable-Phenotype (%) [1]: 0% and 5% | Population Mitochondria Different-Phenotype (%) [1]: 2% and 1% | Population Mitotic Cells (%) [1]: 61% and 89% | Population Normal (%) [1]: 100% and 99% | Population Pyknosed Nuclei (%) [1]: 25% and 15% | Population Tubulin-Different-Phenotype (%) [1]: 26% and 31% | Total Cell Count [1]: 228 and 378 | Population Apoptotic (%) [5]: 48% and 47% | Population Fragmented Nuclei (%) [5]: 18% and 27% | Population Healthy Nuclei (%) [5]: 65% and 60% | Population Hoechst High Intensity Objects (%) [5]: 0% | Population Membrane Permeable-Phenotype (%) [5]: 7% and 1% | Population Mitochondria Different-Phenotype (%) [5]: 0% and 4% | Population Mitotic Cells (%) [5]: 51% and 52% | Population Normal (%) [5]: 100% and 99% | Population Pyknosed Nuclei (%) [5]: 16% and 11% | Population Tubulin-Different-Phenotype (%) [5]: 25% and 26% | Total Cell Count [5]: 221 and 287 | Population Apoptotic (%) [2]: 39% and 42% | Population Fragmented Nuclei (%) [2]: 19% and 16% | Population Healthy Nuclei (%) [2]: 62% and 56% | Population Hoechst High Intensity Objects (%) [2]: 4% and 1% | Population Membrane Permeable-Phenotype (%) [2]: 4% and 1% | Population Mitochondria Different-Phenotype (%) [2]: 4% and 3% | Population Mitotic Cells (%) [2]: 60% and 57% | Population Normal (%) [2]: 95% and 98% | Population Pyknosed Nuclei (%) [2]: 17% and 26% | Population Tubulin-Different-Phenotype (%) [2]: 52% and 43% | Total Cell Count [2]: 286 and 184 | Population Apoptotic (%) [6]: 70% and 47% | Population Fragmented Nuclei (%) [6]: 25% and 32% | Population Healthy Nuclei (%) [6]: 65% and 62% | Population Hoechst High Intensity Objects (%) [6]: 1% and 2% | Population Membrane Permeable-Phenotype (%) [6]: 3% | Population Mitochondria Different-Phenotype (%) [6]: 0% | Population Mitotic Cells (%) [6]: 29% and 52% | Population Normal (%) [6]: 98% and 97% | Population Pyknosed Nuclei (%) [6]: 9% and 5% | Population Tubulin-Different-Phenotype (%) [6]: 24% and 17% | Total Cell Count [6]: 266 and 347 | Population Apoptotic (%) [3]: 68% and 64% | Population Fragmented Nuclei (%) [3]: 13% and 6% | Population Healthy Nuclei (%) [3]: 67% and 77% | Population Hoechst High Intensity Objects (%) [3]: 0% and 5% | Population Membrane Permeable-Phenotype (%) [3]: 13% and 12% | Population Mitochondria Different-Phenotype (%) [3]: 1% and 5% | Population Mitotic Cells (%) [3]: 31% and 35% | Population Normal (%) [3]: 100% and 94% | Population Pyknosed Nuclei (%) [3]: 18% and 16% | Population Tubulin-Different-Phenotype (%) [3]: 52% and 63% | Total Cell Count [3]: 153 and 185

CNC(=O)c1c(F)cccc1Nc1nc(Nc2cc3c(cc2OC)CCN3C(=O)CN(C)C)nc2[nH]ccc12
Population Apoptotic (%) [4]: 26% and 33% | Population Fragmented Nuclei (%) [4]: 9% and 14% | Population Healthy Nuclei (%) [4]: 66% and 70% | Population Hoechst High Intensity Objects (%) [4]: 0% | Population Membrane Permeable-Phenotype (%) [4]: 6% and 2% | Population Mitochondria Different-Phenotype (%) [4]: 0% and 3% | Population Mitotic Cells (%) [4]: 73% and 66% | Population Normal (%) [4]: 100% and 99% | Population Pyknosed Nuclei (%) [4]: 24% and 14% | Population Tubulin-Different-Phenotype (%) [4]: 7% and 20% | Total Cell Count [4]: 166 and 190 | Population Apoptotic (%) [1]: 61% and 48% | Population Fragmented Nuclei (%) [1]: 11% and 13% | Population Healthy Nuclei (%) [1]: 16% and 26% | Population Hoechst High Intensity Objects (%) [1]: 0% | Population Membrane Permeable-Phenotype (%) [1]: 34% and 21% | Population Mitochondria Different-Phenotype (%) [1]: 3% | Population Mitotic Cells (%) [1]: 38% and 51% | Population Normal (%) [1]: 100% | Population Pyknosed Nuclei (%) [1]: 72% and 59% | Population Tubulin-Different-Phenotype (%) [1]: 80% and 51% | Total Cell Count [1]: 162 and 196 | Population Apoptotic (%) [5]: 27% and 47% | Population Fragmented Nuclei (%) [5]: 11% and 9% | Population Healthy Nuclei (%) [5]: 67% and 80% | Population Hoechst High Intensity Objects (%) [5]: 0% | Population Membrane Permeable-Phenotype (%) [5]: 2% and 1% | Population Mitochondria Different-Phenotype (%) [5]: 0% and 4% | Population Mitotic Cells (%) [5]: 72% and 52% | Population Normal (%) [5]: 100% and 99% | Population Pyknosed Nuclei (%) [5]: 20% and 10% | Total Cell Count [5]: 159 and 167 | Population Apoptotic (%) [2]: 70% and 79% | Population Fragmented Nuclei (%) [2]: 16% and 11% | Population Healthy Nuclei (%) [2]: 18% and 17% | Population Hoechst High Intensity Objects (%) [2]: 1% and 0% | Population Membrane Permeable-Phenotype (%) [2]: 72% and 73% | Population Mitochondria Different-Phenotype (%) [2]: 6% and 7% | Population Mitotic Cells (%) [2]: 29% and 20% | Population Normal (%) [2]: 98% and 99% | Population Pyknosed Nuclei (%) [2]: 64% and 71% | Population Tubulin-Different-Phenotype (%) [2]: 75% and 65% | Total Cell Count [2]: 159 and 152 | Population Apoptotic (%) [6]: 58% and 81% | Population Fragmented Nuclei (%) [6]: 13% and 15% | Population Healthy Nuclei (%) [6]: 73% and 76% | Population Hoechst High Intensity Objects (%) [6]: 0% | Population Membrane Permeable-Phenotype (%) [6]: 2% and 1% | Population Mitochondria Different-Phenotype (%) [6]: 0% | Population Mitotic Cells (%) [6]: 41% and 18% | Population Normal (%) [6]: 100% | Population Pyknosed Nuclei (%) [6]: 13% and 8% | Population Tubulin-Different-Phenotype (%) [6]: 3% and 5% | Total Cell Count [6]: 178 and 200 | Population Apoptotic (%) [3]: 90% and 93% | Population Fragmented Nuclei (%) [3]: 37% and 31% | Population Healthy Nuclei (%) [3]: 20% and 24% | Population Hoechst High Intensity Objects (%) [3]: 0% | Population Membrane Permeable-Phenotype (%) [3]: 75% and 48% | Population Mitochondria Different-Phenotype (%) [3]: 3% and 0% | Population Mitotic Cells (%) [3]: 9% and 6% | Population Normal (%) [3]: 100% and 99% | Population Pyknosed Nuclei (%) [3]: 41% and 43% | Population Tubulin-Different-Phenotype (%) [3]: 62% and 57% | Total Cell Count [3]: 158 and 145
